Measured values taken from ChEMBL document CHEMBL1949649, “5-sulfonyl-benzimidazoles as selective CB2 agonists-part 2” (Bioorg Med Chem Lett, 2012).
Converted amounts (≈) assume the structure as drawn. The source made the active and inactive calls. The calls are words filed in the database; no cut-off is given here.

Test system: not listed separately
Experiment: Solubility of the compound in 10% cyclodextrin
Settings: not given

SMILES	solubility
CC(=O)N1CCC(Cn2c(C(C)(C)C)nc3cc(S(=O)(=O)CC4CC4)ccc32)CC1	25 mg/mL (≈ 57.9 mM)
CC(=O)N1CCC(Cn2c(C(C)(C)C)nc3cc(S(=O)(=O)c4nccs4)ccc32)CC1	8 mg/mL (≈ 17.4 mM)

Test system: not listed separately
Experiment: Half life in Beagle dog at 5 mg/kg, po
Assay type: ADME, organism-based, Canis lupus familiaris
Design: dose 5 mg/kg, route oral
Settings: in vivo
Summary of the method: (§1)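 Beagle dogs dosed at 1 mg/kg iv and 5 mg/kg po; plasma kinetics give clearance, volume of distribution, iv and po half-life, and absolute oral bioavailability.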

SMILES	half-life
CC(=O)N1CCC(Cn2c(C(C)(C)C)nc3cc(S(=O)(=O)CC4CC4)ccc32)CC1	192 min
CC(=O)N1CCC(Cn2c(C(C)(C)C)nc3cc(S(=O)(=O)c4nccs4)ccc32)CC1	300 min

Test system: Rattus norvegicus
Experiment: Toxicity in rat up to 40 mg/kg, ip by modified tetrad test
Assay type: organism-based
Design: dose 40 mg/kg, route intraperitoneal
Settings: in vivo

SMILES	Activity
CC(=O)N1CCC(Cn2c(C(C)(C)C)nc3cc(S(=O)(=O)CC4CC4)ccc32)CC1	Non-toxic
CC(=O)N1CCC(Cn2c(C(C)(C)C)nc3cc(S(=O)(=O)c4nccs4)ccc32)CC1	Non-toxic

Test system: not listed separately
Experiment: Volume of distribution in Sprague-Dawley rat at 2.5 mg/kg, iv and 10 mg/kg, po
Assay type: ADME, organism-based
Settings: in vivo

SMILES	Vd
CC(=O)N1CCC(Cn2c(C(C)(C)C)nc3cc(S(=O)(=O)CC4CC4)ccc32)CC1	4.4 L/kg
CC(=O)N1CCC(Cn2c(C(C)(C)C)nc3cc(S(=O)(=O)c4nccs4)ccc32)CC1	1.3 L/kg

Biological target: Cannabinoid receptor 2 (Homo sapiens, UniProt P34972)
Sequence (P34972 whole entry): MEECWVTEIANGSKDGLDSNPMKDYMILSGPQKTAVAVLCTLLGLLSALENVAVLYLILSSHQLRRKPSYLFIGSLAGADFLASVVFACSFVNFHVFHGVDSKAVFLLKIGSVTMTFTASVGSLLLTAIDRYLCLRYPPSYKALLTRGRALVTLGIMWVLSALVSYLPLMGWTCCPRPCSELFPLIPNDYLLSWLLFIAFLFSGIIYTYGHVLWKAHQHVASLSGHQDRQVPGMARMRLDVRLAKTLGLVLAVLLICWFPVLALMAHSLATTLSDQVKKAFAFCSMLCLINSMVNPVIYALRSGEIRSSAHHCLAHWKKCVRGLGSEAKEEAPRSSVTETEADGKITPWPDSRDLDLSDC
Experiment: Agonist activity at human CB2 receptor
Assay type: functional
Settings: not given

SMILES	EC50
CC(C)(C)c1nc2cc(S(=O)(=O)CCCC(F)(F)F)ccc2n1CC1CCNCC1	240 nM
CC(=O)N1CCC(Cn2c(C(C)(C)C)nc3cc(S(=O)(=O)CC4CC4)ccc32)CC1	8.2 nM
CC(=O)N1CCC(Cn2c(C(C)(C)C)nc3cc(S(=O)(=O)c4nccs4)ccc32)CC1	7.7 nM

Test system: Rattus norvegicus
Experiment: Antiallodynic activity in rat chronic constriction injury-induced neuropathic pain model assessed as reversal of pain response at 40 mg/kg/day, sc
Assay type: functional, organism-based
Settings: not given
Summary of the method: (§2)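 Chronic constriction injury of rats (n = 7 per group); daily subcutaneous dosing over repeated days, with morphine as comparator. Cold allodynia read as lifting on a cold plate at 0 °C for 4 min.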

SMILES	Activity
CC(=O)N1CCC(Cn2c(C(C)(C)C)nc3cc(S(=O)(=O)c4nccs4)ccc32)CC1	Active

Test system: not listed separately
Experiment: Drug metabolism in human liver microsomes at 5 uM after 60 mins
Assay type: ADME, Microsome
Settings: read-out: Drug metabolism
Summary of the method: (§3)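 Test compound incubated at 5 µM with liver microsomes (human, rat, mouse or dog) for 60 min; read-out is % of compound metabolised.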

SMILES	metabolised at 1 h, 5 µM
CC(=O)N1CCC(Cn2c(C(C)(C)C)nc3cc(S(=O)(=O)CC4CC4)ccc32)CC1	5%
CC(=O)N1CCC(Cn2c(C(C)(C)C)nc3cc(S(=O)(=O)c4nccs4)ccc32)CC1	12%

Test system: not listed separately
Experiment: Volume of distribution in Beagle dog at 1 mg/kg, iv and 5 mg/kg, po
Assay type: ADME, organism-based, Canis lupus familiaris
Settings: in vivo
Summary of the method: as §1

SMILES	Vd
CC(=O)N1CCC(Cn2c(C(C)(C)C)nc3cc(S(=O)(=O)CC4CC4)ccc32)CC1	1.9 L/kg
CC(=O)N1CCC(Cn2c(C(C)(C)C)nc3cc(S(=O)(=O)c4nccs4)ccc32)CC1	3.7 L/kg

Species on record: Rattus norvegicus
Experiment: Antihyperalgesic activity against Freund's adjuvant-induced thermal hyperalgesia in rat
Assay type: functional, organism-based
Settings: not given

SMILES	Activity
CC(=O)N1CCC(Cn2c(C(C)(C)C)nc3cc(S(=O)(=O)CC4CC4)ccc32)CC1	inactive
CC(=O)N1CCC(Cn2c(C(C)(C)C)nc3cc(S(=O)(=O)c4nccs4)ccc32)CC1	inactive

Species on record: Rattus norvegicus
Experiment: Antihyperalgesic activity against carrageenan-induced thermal hyperalgesia in rat
Assay type: functional, organism-based
Settings: not given

SMILES	Activity
CC(=O)N1CCC(Cn2c(C(C)(C)C)nc3cc(S(=O)(=O)CC4CC4)ccc32)CC1	inactive
CC(=O)N1CCC(Cn2c(C(C)(C)C)nc3cc(S(=O)(=O)c4nccs4)ccc32)CC1	inactive

Test system: Rattus norvegicus
Experiment: Antinociceptive activity in rat at 10 mg/kg by tail withdrawal reflex test
Assay type: functional, organism-based
Design: dose 10 mg/kg
Settings: not given

SMILES	Activity
CC(=O)N1CCC(Cn2c(C(C)(C)C)nc3cc(S(=O)(=O)CC4CC4)ccc32)CC1	inactive
CC(=O)N1CCC(Cn2c(C(C)(C)C)nc3cc(S(=O)(=O)c4nccs4)ccc32)CC1	inactive

Test system: Mus musculus
Experiment: Antiinflammatory activity in mouse EAE model of multiple sclerosis assessed as delay in neurological signs of autoimmune encephalomyelitis disease progression at 40 mg/kg/day, po administered from day 8 to day 16
Assay type: functional, organism-based
Settings: not given
Summary of the method: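 Mice with experimental autoimmune encephalomyelitis given chronic oral dosing at 40 mg/kg; neurological signs scored as EAE disease scores over time.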

SMILES	Activity
CC(=O)N1CCC(Cn2c(C(C)(C)C)nc3cc(S(=O)(=O)CC4CC4)ccc32)CC1	Active
CC(=O)N1CCC(Cn2c(C(C)(C)C)nc3cc(S(=O)(=O)c4nccs4)ccc32)CC1	Active

Test system: not listed separately
Experiment: Absolute oral bioavailability in Beagle dog at 5 mg/kg
Assay type: ADME, organism-based, Canis lupus familiaris
Settings: in vivo
Summary of the method: as §1

SMILES	bioavailability
CC(=O)N1CCC(Cn2c(C(C)(C)C)nc3cc(S(=O)(=O)CC4CC4)ccc32)CC1	86%
CC(=O)N1CCC(Cn2c(C(C)(C)C)nc3cc(S(=O)(=O)c4nccs4)ccc32)CC1	100%

Test system: Rattus norvegicus
Experiment: Antiallodynic activity in rat chronic constriction injury-induced neuropathic pain model assessed as reversal of pain response at 40 mg/kg/day, sc after 12 days
Assay type: functional, organism-based
Settings: not given
Summary of the method: as §2

SMILES	Activity
CC(=O)N1CCC(Cn2c(C(C)(C)C)nc3cc(S(=O)(=O)c4nccs4)ccc32)CC1	Active

Test system: not listed separately
Experiment: Drug metabolism in mouse liver microsomes at 5 uM after 60 mins
Assay type: ADME, Microsome
Settings: read-out: Drug metabolism
Summary of the method: as §3

SMILES	metabolised at 1 h, 5 µM
CC(=O)N1CCC(Cn2c(C(C)(C)C)nc3cc(S(=O)(=O)CC4CC4)ccc32)CC1	12%
CC(=O)N1CCC(Cn2c(C(C)(C)C)nc3cc(S(=O)(=O)c4nccs4)ccc32)CC1	6%

Test system: not listed separately
Experiment: Clearance in Beagle dog at 1 mg/kg, iv and 5 mg/kg, po
Assay type: ADME, organism-based, Canis lupus familiaris
Settings: in vivo
Summary of the method: as §1

SMILES	clearance
CC(=O)N1CCC(Cn2c(C(C)(C)C)nc3cc(S(=O)(=O)CC4CC4)ccc32)CC1	13.3 mL/min/kg
CC(=O)N1CCC(Cn2c(C(C)(C)C)nc3cc(S(=O)(=O)c4nccs4)ccc32)CC1	11.7 mL/min/kg

Test system: not listed separately
Experiment: Half life in Beagle dog at 1 mg/kg, iv
Assay type: ADME, organism-based, Canis lupus familiaris
Design: dose 1 mg/kg, route intravenous
Settings: in vivo
Summary of the method: as §1

SMILES	half-life
CC(=O)N1CCC(Cn2c(C(C)(C)C)nc3cc(S(=O)(=O)CC4CC4)ccc32)CC1	180 min
CC(=O)N1CCC(Cn2c(C(C)(C)C)nc3cc(S(=O)(=O)c4nccs4)ccc32)CC1	240 min

Test system: not listed separately
Experiment: Half life in Sprague-Dawley rat at 10 mg/kg, po
Assay type: ADME, organism-based
Design: dose 10 mg/kg, route oral
Settings: in vivo

SMILES	half-life
CC(=O)N1CCC(Cn2c(C(C)(C)C)nc3cc(S(=O)(=O)CC4CC4)ccc32)CC1	240 min
CC(=O)N1CCC(Cn2c(C(C)(C)C)nc3cc(S(=O)(=O)c4nccs4)ccc32)CC1	186 min

Test system: not listed separately
Experiment: Half life in Sprague-Dawley rat at 2.5 mg/kg, iv
Assay type: ADME, organism-based
Design: dose 2.5 mg/kg, route intravenous
Settings: in vivo

SMILES	half-life
CC(=O)N1CCC(Cn2c(C(C)(C)C)nc3cc(S(=O)(=O)CC4CC4)ccc32)CC1	78 min
CC(=O)N1CCC(Cn2c(C(C)(C)C)nc3cc(S(=O)(=O)c4nccs4)ccc32)CC1	210 min

Test system: Rattus norvegicus
Experiment: Antinociceptive activity in rat at 10 mg/kg by hot plate method
Assay type: functional, organism-based
Design: dose 10 mg/kg
Settings: not given

SMILES	Activity
CC(=O)N1CCC(Cn2c(C(C)(C)C)nc3cc(S(=O)(=O)CC4CC4)ccc32)CC1	inactive
CC(=O)N1CCC(Cn2c(C(C)(C)C)nc3cc(S(=O)(=O)c4nccs4)ccc32)CC1	inactive

Test system: Rattus norvegicus
Experiment: Antiallodynic activity in rat chronic constriction injury-induced neuropathic pain model assessed as reversal of pain response at 10 to 40 mg/kg/day, sc
Assay type: functional, organism-based
Settings: not given
Summary of the method: as §2

SMILES	Activity
CC(=O)N1CCC(Cn2c(C(C)(C)C)nc3cc(S(=O)(=O)CC4CC4)ccc32)CC1	inactive

Test system: not listed separately
Experiment: Clearance in Sprague-Dawley rat at 2.5 mg/kg, iv and 10 mg/kg, po
Assay type: ADME, organism-based
Settings: in vivo

SMILES	clearance
CC(=O)N1CCC(Cn2c(C(C)(C)C)nc3cc(S(=O)(=O)CC4CC4)ccc32)CC1	41.7 mL/min/kg
CC(=O)N1CCC(Cn2c(C(C)(C)C)nc3cc(S(=O)(=O)c4nccs4)ccc32)CC1	53.3 mL/min/kg

Test system: not listed separately
Experiment: Drug metabolism in human liver microsomes after 15 mins
Assay type: ADME, Microsome
Settings: read-out: Drug metabolism

SMILES	metabolised at 0.25 h
CC(=O)N1CCC(Cn2c(C(C)(C)C)nc3cc(S(=O)(=O)CC4CC4)ccc32)CC1	18%
CC(=O)N1CCC(Cn2c(C(C)(C)C)nc3cc(S(=O)(=O)c4nccs4)ccc32)CC1	9%

Test system: not listed separately
Experiment: Solubility of the compound in water
Assay type: physicochemical
Settings: not given

SMILES	solubility
CC(=O)N1CCC(Cn2c(C(C)(C)C)nc3cc(S(=O)(=O)CC4CC4)ccc32)CC1	1500 µg/mL (≈ 3.48 mM)
CC(=O)N1CCC(Cn2c(C(C)(C)C)nc3cc(S(=O)(=O)c4nccs4)ccc32)CC1	20 µg/mL (≈ 0.0434 mM)

Test system: not listed separately
Experiment: Drug metabolism in rat liver microsomes at 5 uM after 60 mins
Assay type: ADME, Microsome
Settings: read-out: Drug metabolism
Summary of the method: as §3

SMILES	metabolised at 1 h, 5 µM
CC(=O)N1CCC(Cn2c(C(C)(C)C)nc3cc(S(=O)(=O)CC4CC4)ccc32)CC1	0%
CC(=O)N1CCC(Cn2c(C(C)(C)C)nc3cc(S(=O)(=O)c4nccs4)ccc32)CC1	0%

Biological target: Cannabinoid receptor 1 (Homo sapiens, UniProt P21554)
Sequence (P21554 whole entry): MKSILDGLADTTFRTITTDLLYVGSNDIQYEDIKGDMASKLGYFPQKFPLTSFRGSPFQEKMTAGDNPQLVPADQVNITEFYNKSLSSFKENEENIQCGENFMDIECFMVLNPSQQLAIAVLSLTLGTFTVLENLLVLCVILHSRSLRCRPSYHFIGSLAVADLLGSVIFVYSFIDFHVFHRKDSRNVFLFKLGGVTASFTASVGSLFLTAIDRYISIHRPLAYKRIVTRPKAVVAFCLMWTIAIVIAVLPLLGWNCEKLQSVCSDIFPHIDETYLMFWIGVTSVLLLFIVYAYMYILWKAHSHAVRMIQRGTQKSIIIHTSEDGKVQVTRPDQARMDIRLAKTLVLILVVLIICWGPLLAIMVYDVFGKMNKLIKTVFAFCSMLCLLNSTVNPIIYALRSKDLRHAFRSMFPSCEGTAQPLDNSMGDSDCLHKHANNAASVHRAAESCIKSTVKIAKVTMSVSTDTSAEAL
Experiment: Agonist activity at human CB1 receptor
Assay type: functional
Settings: not given

SMILES	EC50
CC(C)(C)c1nc2cc(S(=O)(=O)CCCC(F)(F)F)ccc2n1CC1CCNCC1	> 10 µM
CC(=O)N1CCC(Cn2c(C(C)(C)C)nc3cc(S(=O)(=O)CC4CC4)ccc32)CC1	> 10 µM
CC(=O)N1CCC(Cn2c(C(C)(C)C)nc3cc(S(=O)(=O)c4nccs4)ccc32)CC1	3.43 µM

Test system: not listed separately
Experiment: Ratio drug uptake in brain to plasma of Sprague-Dawley rat at 2.5 mg/kg, iv and 10 mg/kg, po
Assay type: ADME, organism-based
Settings: read-out: BPR
Summary of the method: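 Rat tissue distribution study; brain and plasma levels compared as brain/plasma ratio.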

SMILES	Kp
CC(=O)N1CCC(Cn2c(C(C)(C)C)nc3cc(S(=O)(=O)CC4CC4)ccc32)CC1	0.18
CC(=O)N1CCC(Cn2c(C(C)(C)C)nc3cc(S(=O)(=O)c4nccs4)ccc32)CC1	0.05

Test system: Rattus norvegicus
Experiment: Antinociceptive activity in rat at 10 mg/kg by paw flick test
Assay type: functional, organism-based
Design: dose 10 mg/kg
Settings: not given

SMILES	Activity
CC(=O)N1CCC(Cn2c(C(C)(C)C)nc3cc(S(=O)(=O)CC4CC4)ccc32)CC1	inactive
CC(=O)N1CCC(Cn2c(C(C)(C)C)nc3cc(S(=O)(=O)c4nccs4)ccc32)CC1	inactive

Test system: not listed separately
Experiment: Absolute oral bioavailability in Sprague-Dawley rat at 10 mg/kg
Assay type: ADME, organism-based
Settings: in vivo

SMILES	bioavailability
CC(=O)N1CCC(Cn2c(C(C)(C)C)nc3cc(S(=O)(=O)CC4CC4)ccc32)CC1	56%
CC(=O)N1CCC(Cn2c(C(C)(C)C)nc3cc(S(=O)(=O)c4nccs4)ccc32)CC1	35%

Test system: not listed separately
Experiment: Lipophilicity, Log P of the compound
Assay type: physicochemical
Settings: octanol/water

SMILES	logP
CC(=O)N1CCC(Cn2c(C(C)(C)C)nc3cc(S(=O)(=O)CC4CC4)ccc32)CC1	1.67
CC(=O)N1CCC(Cn2c(C(C)(C)C)nc3cc(S(=O)(=O)c4nccs4)ccc32)CC1	1.9

Test system: not listed separately
Experiment: Drug metabolism in dog liver microsomes at 5 uM after 60 mins
Assay type: ADME, Canis lupus familiaris, Microsome
Settings: read-out: Drug metabolism
Summary of the method: as §3

SMILES	metabolised at 1 h, 5 µM
CC(=O)N1CCC(Cn2c(C(C)(C)C)nc3cc(S(=O)(=O)CC4CC4)ccc32)CC1	4%
CC(=O)N1CCC(Cn2c(C(C)(C)C)nc3cc(S(=O)(=O)c4nccs4)ccc32)CC1	0%
